Data reported in ChEMBL document CHEMBL1275496, “In vivo pharmacodynamic target investigation for micafungin against Candida albicans and C. glabrata in a neutropenic murine candidiasis model” (Antimicrob Agents Chemother, 2008).
In brackets after ≈: the same amount, converted by molar mass. *1 amine or outer side, *2 acyl side, *3 side chain or, on linkers, in order; H or OH if unused. Where a SMILES comes first, the peptide text is derived from it. Bridges are numbered along the chain shown (N, C = ends). [ ]: non-standard residue; d: D form. The star is where a group is joined. hTyr(3S-OH,4S-OH,3'-OSO3H) = N[C@H](C(=O)O)[C@H](O)[C@@H](O)c1ccc(O)c(OS(=O)(=O)O)c1; Orn(4R-OH,5R-OH) = O=C([C@H](C[C@@H](O)[C@@H](O)N[*:3])N[*:1])[*:2]; Pro(3S-OH,4S-Me) = C[C@H]1CN[C@H](C(=O)O)[C@H]1O; X1 = CCCCCOc1ccc(-c2cc(-c3ccc(C(=O)*)cc3)no2)cc1; Gln(3R-OH) = NC(=O)C[C@@H](O)[C@H](N)C(=O)O; Hyp = O=C(O)[C@@H]1C[C@@H](O)CN1

Key:
[1] = Ratio of AUC in ICR/Swiss neutropenic mouse at static dose of 2.84 mg/kg, ip after 24 hrs to MIC for Candida albicans isolate K1; format: functional; conditions: route intraperitoneal
[2] = Ratio of AUC in ICR/Swiss neutropenic mouse at static dose of 2.4 mg/kg, ip after 24 hrs to MIC for Candida glabrata isolate 35315; format: functional; conditions: route intraperitoneal
[3] = Ratio of AUC in ICR/Swiss neutropenic mouse at static dose of 9.25 mg/kg, ip after 24 hrs to MIC for Candida glabrata isolate 37661; format: functional; conditions: route intraperitoneal
[4] = Ratio of AUC in ICR/Swiss neutropenic mouse at static dose of 2.18 mg/kg, ip after 24 hrs to MIC for Candida glabrata isolate 34341; format: functional; conditions: route intraperitoneal
[5] = Ratio of AUC in ICR/Swiss neutropenic mouse at static dose of 1.34 mg/kg, ip after 24 hrs to MIC for Candida glabrata isolate 513; format: functional; conditions: route intraperitoneal
[6] = Ratio of AUC in ICR/Swiss neutropenic mouse at static dose of 3.76 mg/kg, ip after 24 hrs to MIC for Candida glabrata isolate 570; format: functional; conditions: route intraperitoneal
[7] = Ratio of fAUC in ICR/Swiss neutropenic mouse at static dose of 1.98 mg/kg, ip after 24 hrs to MIC for Candida albicans isolate 580; format: functional; conditions: route intraperitoneal
[8] = Ratio of fAUC in ICR/Swiss neutropenic mouse at static dose of 2.18 mg/kg, ip after 24 hrs to MIC for Candida glabrata isolate 34341; format: functional; conditions: route intraperitoneal
[9] = Ratio of fAUC in ICR/Swiss neutropenic mouse at static dose of 1.34 mg/kg, ip after 24 hrs to MIC for Candida glabrata isolate 513; format: functional; conditions: route intraperitoneal
[10] = Ratio of fAUC in ICR/Swiss neutropenic mouse at static dose of 3.88 mg/kg, ip after 24 hrs to MIC for Candida glabrata isolate 33616; format: functional; conditions: route intraperitoneal
[11] = Ratio of AUC in ICR/Swiss neutropenic mouse at 1-Log kill dose of 4.08 mg/kg, ip after 24 hrs to MIC for Candida albicans isolate K1; format: functional; conditions: route intraperitoneal
[12] = Ratio of AUC in ICR/Swiss neutropenic mouse at 1-Log kill dose of 5.46 mg/kg, ip after 24 hrs to MIC for Candida glabrata isolate 5592; format: functional; conditions: route intraperitoneal
[13] = Ratio of AUC in ICR/Swiss neutropenic mouse at 1-Log kill dose of 7.89 mg/kg, ip after 24 hrs to MIC for Candida glabrata isolate 33616; format: functional; conditions: route intraperitoneal
[14] = Ratio of fAUC in ICR/Swiss neutropenic mouse at 1-Log kill dose of 3.77 mg/kg, ip after 24 hrs to MIC for Candida glabrata isolate 35315; format: functional; conditions: route intraperitoneal
[15] = Ratio of fAUC in ICR/Swiss neutropenic mouse at 1-Log kill dose of 4.26 mg/kg, ip after 24 hrs to MIC for Candida glabrata isolate 34341; format: functional; conditions: route intraperitoneal
[16] = Ratio of fAUC in ICR/Swiss neutropenic mouse at 1-Log kill dose of 5.46 mg/kg, ip after 24 hrs to MIC for Candida glabrata isolate 5592; format: functional; conditions: route intraperitoneal
[17] = Ratio of fAUC in ICR/Swiss neutropenic mouse at 1-Log kill dose of 7.89 mg/kg, ip after 24 hrs to MIC for Candida glabrata isolate 33616; format: functional; conditions: route intraperitoneal
[18] = tested on: Nakaseomyces glabratus; test: Antifungal activity against Candida glabrata isolate 32930 by CLSI method; format: functional
Procedure, shortened: (§1)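 Broth microdilution MIC per CLSI M27-A2. Two endpoints were read against the drug-free control well: partial inhibition (M1, CLSI recommended) and complete inhibition (M2). Tests were run in duplicate on four separate occasions, and the value is the mean.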

[19] = tested on: Nakaseomyces glabratus; test: Antifungal activity against Candida glabrata isolate 33609 by CLSI method; format: functional; procedure, shortened: as §1
[20] = tested on: Nakaseomyces glabratus; test: Antifungal activity against Candida glabrata isolate 513 by CLSI method; format: functional; procedure, shortened: as §1
[21] = tested on: Nakaseomyces glabratus; test: Antifungal activity against Candida glabrata isolate 5376 by CLSI method; format: functional; procedure, shortened: as §1
[22] = tested on: Nakaseomyces glabratus; test: Antifungal activity against Candida glabrata isolate 33616 by CLSI method; format: functional
Procedure, shortened: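 Broth microdilution per CLSI M27-A2. The MIC was read at partial inhibition (M1) and at complete inhibition (M2) against the drug-free control. Done in duplicate on four separate occasions and reported as the mean.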

[23] = Cmax in Candida infected ICR/Swiss neutropenic mouse at 80 mg/kg, ip; format: ADME, organism-based; parameters: dose 80 mg/kg, route intraperitoneal; conditions: in vivo
Procedure, shortened: (§2)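 Single intraperitoneal micafungin doses (80, 20, 5 mg/kg in 0.2 ml, 0.15 M NaCl) given to infected neutropenic mice. Serum was taken from 3 mice per time point at 1, 2, 4, 6, 8, 12, 24 and 48 h. Drug was measured by microbiologic assay with C. albicans K1 (LLOQ 0.12 μg/ml). Noncompartmental analysis; half-life by nonlinear least squares; AUC by trapezoidal rule.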

[24] = AUC (0 to infinity) in Candida infected ICR/Swiss neutropenic mouse at 80 mg/kg, ip; format: ADME, organism-based; parameters: time infinity, dose 80 mg/kg, route intraperitoneal; conditions: plasma; procedure, shortened: as §2
[25] = Half life in Candida infected ICR/Swiss neutropenic mouse at 80 mg/kg, ip; format: ADME, organism-based; parameters: dose 80 mg/kg, route intraperitoneal; conditions: in vivo; procedure, shortened: as §2
[26] = AUC (0 to infinity) in Candida infected ICR/Swiss neutropenic mouse at 5 mg/kg, ip; format: ADME, organism-based; parameters: dose 5 mg/kg, route intraperitoneal, time infinity; conditions: plasma; procedure, shortened: as §2
[27] = Half life in Candida infected ICR/Swiss neutropenic mouse at 5 mg/kg, ip; format: ADME, organism-based; parameters: dose 5 mg/kg, route intraperitoneal; conditions: in vivo; procedure, shortened: as §2
[28] = tested on: Nakaseomyces glabratus; test: Fungistatic activity against Candida glabrata isolate 37661 infected in ICR/Swiss neutropenic mouse after 24 hrs; format: functional
Procedure, shortened: (§3)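 Neutropenic female ICR/Swiss mice received cyclophosphamide sc at 150 mg/kg on day −4, 100 mg/kg on day −1 and 100 mg/kg on day +2. Mice were infected iv via the tail vein, and ip micafungin in 0.15 M NaCl started 2 h later. Six dose levels from 0.078 to 80 mg/kg/24 h were given q24h for 4 days, 3 mice per dose. Kidney CFU were counted at 96 h. The static dose was derived from a sigmoid Emax (Hill) fit.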

[29] = tested on: Nakaseomyces glabratus; test: Fungistatic activity against Candida glabrata isolate 32930 infected in ICR/Swiss neutropenic mouse after 24 hrs; format: functional; procedure, shortened: as §3
[30] = tested on: Nakaseomyces glabratus; test: Fungistatic activity against Candida glabrata isolate 33616 infected in ICR/Swiss neutropenic mouse after 24 hrs; format: functional; procedure, shortened: as §3
[31] = tested on: Nakaseomyces glabratus; test: Antifungal activity against Candida glabrata isolate 35315 infected in ICR/Swiss neutropenic mouse assessed as dose required for 1-log kill after 24 hrs; format: functional
Procedure, shortened: (§4)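 Neutropenic mice (cyclophosphamide sc 150 mg/kg day −4, 100 mg/kg day −1 and +2) infected iv by tail vein 2 h before therapy. Micafungin given ip every 24 h for 4 days at six fourfold-spaced dose levels, 0.078–80 mg/kg/24 h, 3 mice per group. Kidney CFU read at 96 h. Hill-model fit; dose giving 1 log10 below start-of-therapy burden.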

[32] = tested on: Nakaseomyces glabratus; test: Antifungal activity against Candida glabrata isolate 37661 infected in ICR/Swiss neutropenic mouse assessed as dose required for 1-log kill after 24 hrs; format: functional; procedure, shortened: as §4
[33] = tested on: Nakaseomyces glabratus; test: Antifungal activity against Candida glabrata isolate 32930 infected in ICR/Swiss neutropenic mouse assessed as dose required for 1-log kill after 24 hrs; format: functional; procedure, shortened: as §4

CCCCCOc1ccc(-c2cc(-c3ccc(C(=O)N[C@H]4C[C@@H](O)[C@@H](O)NC(=O)[C@@H]5[C@@H](O)[C@@H](C)CN5C(=O)[C@H]([C@H](O)CC(N)=O)NC(=O)[C@H]([C@H](O)[C@@H](O)c5ccc(O)c(OS(=O)(=O)O)c5)NC(=O)[C@@H]5C[C@@H](O)CN5C(=O)[C@H]([C@@H](C)O)NC4=O)cc3)no2)cc1 [MICAFUNGIN] (X1-[Orn(4R-OH,5R-OH)]T[Hyp][hTyr(3S-OH,4S-OH,3'-OSO3H)][Gln(3R-OH)][Pro(3S-OH,4S-Me)]; lactam 1-C)
RatioAUC/MIC [1]: 5200 | RatioAUC/MIC [2]: 1103 | RatioAUC/MIC [3]: 984 | RatioAUC/MIC [4]: 1003 | RatioAUC/MIC [5]: 2467 | RatioAUC/MIC [6]: 6933 | fAUC/MIC [7]: 19.6 | fAUC/MIC [8]: 2.51 | fAUC/MIC [9]: 6.2 | fAUC/MIC [10]: 1.1 | RatioAUC/MIC [11]: 7533 | RatioAUC/MIC [12]: 10000 | RatioAUC/MIC [13]: 848 | fAUC/MIC [14]: 4.33 | fAUC/MIC [15]: 4.9 | fAUC/MIC [16]: 25 | fAUC/MIC [17]: 2.2 | MIC [18]: 0.016 µg/mL (≈ 0.0126 µM) | MIC50 [18]: 0.008 µg/mL (≈ 0.0063 µM) | MIC [19]: 0.016 µg/mL (≈ 0.0126 µM) | MIC50 [19]: 0.016 µg/mL (≈ 0.0126 µM) | MIC [20]: 0.03 µg/mL (≈ 0.0236 µM) | MIC50 [20]: 0.016 µg/mL (≈ 0.0126 µM) | MIC [21]: 0.016 µg/mL (≈ 0.0126 µM) | MIC50 [21]: 0.008 µg/mL (≈ 0.0063 µM) | MIC [22]: 0.5 µg/mL (≈ 0.394 µM) | MIC50 [22]: 0.25 µg/mL (≈ 0.197 µM) | Cmax [23]: 53 µg/mL | AUC(0-inf) [24]: 1400 µg·h/mL | half-life [25]: 16 h | AUC(0-inf) [26]: 138 µg·h/mL | half-life [27]: 7.5 h | Activity [28]: 9.25 mg/kg | Activity [29]: 0.06 mg/kg | Activity [30]: 3.88 mg/kg | Activity [31]: 3.77 mg/kg | Activity [32]: 20.6 mg/kg | Activity [33]: 1.69 mg/kg
